Results collected from several papers.
Target: Serine/threonine-protein kinase TAO2 (TAOK2, Homo sapiens, UniProt Q9UL54)
One construct used (Q9UL54 1-1235): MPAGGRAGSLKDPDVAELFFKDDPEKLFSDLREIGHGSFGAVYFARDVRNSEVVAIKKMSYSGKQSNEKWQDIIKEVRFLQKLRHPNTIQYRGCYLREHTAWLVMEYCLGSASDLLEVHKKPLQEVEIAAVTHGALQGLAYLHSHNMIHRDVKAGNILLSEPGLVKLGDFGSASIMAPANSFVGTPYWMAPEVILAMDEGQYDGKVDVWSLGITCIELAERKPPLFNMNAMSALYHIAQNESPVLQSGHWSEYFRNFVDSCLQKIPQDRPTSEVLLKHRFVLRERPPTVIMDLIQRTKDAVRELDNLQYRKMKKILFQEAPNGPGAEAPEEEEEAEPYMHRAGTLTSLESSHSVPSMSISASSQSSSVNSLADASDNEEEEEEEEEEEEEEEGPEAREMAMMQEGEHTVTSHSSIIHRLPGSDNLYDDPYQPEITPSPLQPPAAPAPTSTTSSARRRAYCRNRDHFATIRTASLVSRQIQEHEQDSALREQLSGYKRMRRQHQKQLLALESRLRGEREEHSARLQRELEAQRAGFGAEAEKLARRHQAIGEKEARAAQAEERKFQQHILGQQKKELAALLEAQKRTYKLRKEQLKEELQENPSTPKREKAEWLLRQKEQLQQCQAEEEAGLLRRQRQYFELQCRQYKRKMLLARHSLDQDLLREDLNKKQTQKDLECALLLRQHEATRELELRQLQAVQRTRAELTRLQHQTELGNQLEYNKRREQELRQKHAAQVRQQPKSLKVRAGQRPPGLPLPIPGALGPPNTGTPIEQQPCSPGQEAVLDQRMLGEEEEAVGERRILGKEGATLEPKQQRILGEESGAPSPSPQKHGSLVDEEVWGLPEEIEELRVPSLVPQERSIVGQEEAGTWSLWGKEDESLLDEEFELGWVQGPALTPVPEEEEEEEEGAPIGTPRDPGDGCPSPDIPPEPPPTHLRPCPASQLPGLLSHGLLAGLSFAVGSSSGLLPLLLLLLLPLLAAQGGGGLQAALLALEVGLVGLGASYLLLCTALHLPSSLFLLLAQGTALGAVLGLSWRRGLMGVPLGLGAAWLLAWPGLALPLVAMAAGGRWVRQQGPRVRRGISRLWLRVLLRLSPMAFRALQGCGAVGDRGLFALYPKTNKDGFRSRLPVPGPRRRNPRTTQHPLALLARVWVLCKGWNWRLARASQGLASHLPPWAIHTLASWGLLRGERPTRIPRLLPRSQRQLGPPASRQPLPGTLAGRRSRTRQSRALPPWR

SMILES	observed	technique	concentration	remaining binding
F[C@@H]1CCN(c2nccc(-c3cnn4ncccc34)n2)C1	binding	–	1 µM	100%
O=S(=O)(NC1CCC(c2cc(F)ccc2F)(S(=O)(=O)c2ccc(Cl)cc2)CC1)C(F)(F)F (stereo not shown)	cell-free assay	competition with immobilised ligand	1 µM	100%
O=C(c1ccc(Nc2ncc(Cl)c(-c3ccc(Cl)s3)n2)cc1)N1CCC(N2CCCC2)CC1	binding	competition with immobilised ligand	1 µM	65%
C=CC(=O)N1CCC(C(=O)NCC(=O)N2CCN(c3nc(-c4cnc(N)nc4C(F)F)nc(N4CCOCC4)n3)CC2)CC1	binding	competition with immobilised ligand	1 µM	72%
COc1ccnn2ncc(-c3ccnc(N(C)C)n3)c12	binding	–	1 µM	85%
O=C(NCCCN1CCOCC1)c1ccc(Nc2ncc(Cl)c(-c3ccc(Cl)s3)n2)cc1	binding	competition with immobilised ligand	1 µM	69%
COc1cnc(Nc2cccc(S(N)(=O)=O)c2)nc1N1CCN(c2ccccc2)C(=O)C1	binding	competition with immobilised ligand	1 µM	95%
CC(=O)Nc1c(C(C)=O)c(=O)n(C)c2nc(-c3ccc(Cl)cc3Cl)c(-c3ccc(Cl)cc3)cc12	cell-free assay	competition with immobilised ligand	1 µM	88%
O=C(Nc1c[nH]nc1C(=O)NC1CCNCC1)c1cc(F)cc(F)c1	binding	competition with immobilised ligand	1 µM	61%
COc1ncc2cc3ccccc3nc2c1C#N	cell-free assay	competition with immobilised ligand	5 µM	93%
N[C@H]1CCN(c2nccc(-c3cnn4ncccc34)n2)C1	binding	–	1 µM	52%
CCOC(=O)c1cc2cc(-c3cc(C(=O)NCc4ccc(C(=O)O)cc4)nn3C)ccc2[nH]1	cell-free assay	competition with immobilised ligand	0.1 µM	90%
CC1CCCN1c1nccc(-c2cnn3ncccc23)n1 (stereo not shown)	binding	–	1 µM	100%
COc1cnc(Nc2cccc(S(N)(=O)=O)c2)nc1N1CCN(c2ccccc2)CC1	binding	competition with immobilised ligand	1 µM	86%
FC(F)(F)Oc1cccc(-c2cnc3ccc(-c4ccncc4)nn23)c1	binding	competition with immobilised ligand	5 µM	100%
Cn1nc(C(=O)NCc2ccc(C(=O)O)cc2)cc1-c1ccc2[nH]ccc2c1	cell-free assay	competition with immobilised ligand	0.1 µM	82%
c1cnn2ncc(-c3ccnc(N4CCC45COC5)n3)c2c1	binding	–	1 µM	71%
Cc1cc(NC(=O)c2cccc(S(F)(F)(F)(F)F)c2)cc(-n2ccn3nc(-c4cccnc4)cc23)c1	cell-free assay	competition with immobilised ligand	1 µM	91.3%
CN(C)c1ncc(F)c(-c2cnn3ncccc23)n1	binding	–	1 µM	79%
Cc1cnc(Nc2ccc(C(=O)N3CCC(N4CCCC4)CC3)cc2)nc1-c1cc2ccccc2s1	binding	competition with immobilised ligand	1 µM	29%
CN(c1nccc(-c2cnn3ncccc23)n1)C1CC1	binding	–	1 µM	100%
O=C(O)[C@H]1[C@H](Cn2nnc3ccccc3c2=O)CC[C@@H]1C(=O)c1ccc(OCCC2CCOCC2)cc1	cell-free assay	competition with immobilised ligand	1 µM	100%
